Measured values: ChEMBL document CHEMBL2331531, “Synthesis and biological evaluation of urea derivatives as highly potent and selective rho kinase inhibitors” (J Med Chem, 2013)

Tests used:
[1] = biological target: Mitogen-activated protein kinase 10 (Homo sapiens, UniProt P53779); experiment: Inhibition of JNK3 alpha1 (unknown origin) using biotinylated Flag-ATF2 as substrate after 15 mins by HTRF assay
[2] = Clearance in Sprague-Dawley rat at 1 mg/kg, iv by LC-MS/MS analysis; assay type: ADME, organism-based; design: dose 1 mg/kg, route intravenous; conditions: in vivo
[3] = Half life in human liver microsomes; assay type: ADME, Microsome
[4] = Cmax in Sprague-Dawley rat at 1 mg/kg, iv by LC-MS/MS analysis; assay type: ADME, organism-based; design: dose 1 mg/kg, route intravenous; conditions: in vivo
[5] = biological target: MAP kinase p38 (Homo sapiens, UniProt O15264+Q15759+Q16539+P53778); experiment: Inhibition of p38 (unknown origin) using biotinylated Flag-ATF2 as substrate after 30 mins by HTRF assay; assay type: protein assay
[6] = Inhibition of ROCK-mediated myosin light chain bisphosphorylation in rat A7R5 cells after 1 hr by fluorescence assay in presence of L-alpha-lysophosphatidic acid; assay type: cell-based
Procedure, shortened: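 A7r5 cells in 20% FBS DMEM, plated 5000/well overnight, serum-starved 4 h in 0.05% FBS DMEM; compound 13333 nM to 18 nM final for 1 h, then 10 μM LPA 10 min; fixed, permeabilized, anti-ppMLC plus IR800 secondary; infrared scan, ppMLC signal normalized to TO-PRO-3 nuclear signal. IC50 as mean of two or more experiments.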

[7] = Aqueous solubility in potassium phosphate buffer at pH 5.5 after 24 hrs by HPLC analysis; assay type: physicochemical; conditions: pH 5.5, 24 h
[8] = biological target: CYP3A4 (Homo sapiens, UniProt P08684); experiment: Inhibition of CYP3A4 (unknown origin)-mediated midazolam hydroxylation to 1'-Hydroxymidazolam at 10 uM relative to control; assay type: ADME; conditions: probe midazolam
[9] = Oral bioavailability in Sprague-Dawley rat at 2 mg/kg by LC-MS/MS analysis; assay type: ADME, organism-based; conditions: in vivo
[10] = Volume of distribution in Sprague-Dawley rat at 1 mg/kg, iv by LC-MS/MS analysis; assay type: ADME, organism-based; design: dose 1 mg/kg, route intravenous; conditions: in vivo
[11] = Half life in Sprague-Dawley rat at 1 mg/kg, iv by LC-MS/MS analysis; assay type: ADME, organism-based; design: dose 1 mg/kg, route intravenous; conditions: in vivo
[12] = biological target: CYP2C9 (Homo sapiens, UniProt P11712); experiment: Inhibition of CYP2C9 (unknown origin)-mediated tolbutamide hydroxylation to hydroxy tolbutamide at 10 uM relative to control; assay type: ADME; conditions: probe tolbutamide
[13] = biological target: CYP2D6 (Homo sapiens, UniProt P10635); experiment: Inhibition of CYP2D6 (unknown origin)-mediated bufuralol hydroxylation to 4'-Hydroxybufuralol at 10 uM relative to control; assay type: ADME; conditions: probe bufuralol
[14] = biological target: Rho-associated protein kinase 2 (Homo sapiens, UniProt O75116); experiment: Inhibition of ROCK2 (unknown origin) after 4 hrs by HTRF assay
[15] = AUC in Sprague-Dawley rat at 1 mg/kg, iv by LC-MS/MS analysis; assay type: ADME, organism-based, Plasma; design: dose 1 mg/kg, route intravenous; conditions: Sprague-Dawley, plasma
[16] = biological target: T1, CYP1A2 (Homo sapiens, UniProt P05177); experiment: Inhibition of CYP1A2 (unknown origin)-mediated phenaceten demethylation to acetaminophen at 10 uM relative to control; assay type: ADME; conditions: probe phenacetin (printed: phenaceten)
T1 sequence (P05177 whole entry): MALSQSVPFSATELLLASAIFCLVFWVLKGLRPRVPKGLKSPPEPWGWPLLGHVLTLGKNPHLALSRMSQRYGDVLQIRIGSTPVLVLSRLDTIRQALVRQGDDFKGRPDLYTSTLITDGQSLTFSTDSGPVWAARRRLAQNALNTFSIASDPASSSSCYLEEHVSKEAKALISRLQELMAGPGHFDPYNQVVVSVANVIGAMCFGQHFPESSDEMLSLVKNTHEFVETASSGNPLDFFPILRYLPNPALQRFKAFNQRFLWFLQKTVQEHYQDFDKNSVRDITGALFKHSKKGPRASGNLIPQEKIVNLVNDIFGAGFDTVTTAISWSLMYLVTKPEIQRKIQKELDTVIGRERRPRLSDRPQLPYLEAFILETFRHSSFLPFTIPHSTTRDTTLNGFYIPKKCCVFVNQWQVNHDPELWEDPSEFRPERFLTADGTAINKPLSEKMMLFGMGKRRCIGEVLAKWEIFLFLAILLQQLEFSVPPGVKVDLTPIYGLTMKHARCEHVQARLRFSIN

[17] = Inhibition of PKA (unknown origin) after 70 mins by luminescence assay; design: species or system Homo sapiens
[18] = biological target: Rho-associated protein kinase 1 (Homo sapiens, UniProt Q13464); experiment: Inhibition of ROCK1 (unknown origin) after 4 hrs by HTRF assay
Rho-associated protein kinase 1, sequence (Q13464 whole entry): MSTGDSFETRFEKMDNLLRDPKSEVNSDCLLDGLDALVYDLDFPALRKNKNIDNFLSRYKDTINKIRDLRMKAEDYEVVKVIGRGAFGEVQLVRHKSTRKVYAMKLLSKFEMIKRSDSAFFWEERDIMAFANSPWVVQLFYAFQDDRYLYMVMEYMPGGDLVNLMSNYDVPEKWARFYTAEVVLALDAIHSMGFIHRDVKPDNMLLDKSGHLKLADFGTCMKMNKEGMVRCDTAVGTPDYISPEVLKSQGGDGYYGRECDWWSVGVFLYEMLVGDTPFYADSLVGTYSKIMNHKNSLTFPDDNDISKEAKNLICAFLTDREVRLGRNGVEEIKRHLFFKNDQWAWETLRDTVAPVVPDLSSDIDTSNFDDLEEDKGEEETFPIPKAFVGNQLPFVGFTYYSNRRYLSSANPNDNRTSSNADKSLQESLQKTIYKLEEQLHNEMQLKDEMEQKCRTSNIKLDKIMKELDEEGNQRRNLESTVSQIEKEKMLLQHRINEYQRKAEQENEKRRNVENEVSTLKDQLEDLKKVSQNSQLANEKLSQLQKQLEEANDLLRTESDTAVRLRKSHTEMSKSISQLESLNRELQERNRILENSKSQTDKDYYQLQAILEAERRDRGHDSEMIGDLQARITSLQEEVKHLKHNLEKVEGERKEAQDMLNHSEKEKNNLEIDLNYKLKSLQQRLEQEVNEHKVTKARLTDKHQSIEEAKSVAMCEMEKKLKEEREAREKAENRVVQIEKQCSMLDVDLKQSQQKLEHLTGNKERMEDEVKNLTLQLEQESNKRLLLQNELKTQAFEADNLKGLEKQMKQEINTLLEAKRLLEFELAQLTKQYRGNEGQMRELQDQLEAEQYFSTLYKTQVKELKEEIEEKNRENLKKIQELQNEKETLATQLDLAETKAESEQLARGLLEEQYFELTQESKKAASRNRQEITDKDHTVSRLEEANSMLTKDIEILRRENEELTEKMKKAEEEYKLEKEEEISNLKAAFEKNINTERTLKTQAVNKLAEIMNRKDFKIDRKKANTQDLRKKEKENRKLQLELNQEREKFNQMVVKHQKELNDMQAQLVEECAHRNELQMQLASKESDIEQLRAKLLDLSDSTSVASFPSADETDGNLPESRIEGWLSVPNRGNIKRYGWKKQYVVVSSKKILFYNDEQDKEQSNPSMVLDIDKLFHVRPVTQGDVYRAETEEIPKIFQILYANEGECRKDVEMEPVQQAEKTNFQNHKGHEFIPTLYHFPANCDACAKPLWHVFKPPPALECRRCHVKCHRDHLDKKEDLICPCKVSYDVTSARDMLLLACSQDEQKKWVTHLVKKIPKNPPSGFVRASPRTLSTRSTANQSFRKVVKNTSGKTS

CYP2C9, sequence (P11712 whole entry): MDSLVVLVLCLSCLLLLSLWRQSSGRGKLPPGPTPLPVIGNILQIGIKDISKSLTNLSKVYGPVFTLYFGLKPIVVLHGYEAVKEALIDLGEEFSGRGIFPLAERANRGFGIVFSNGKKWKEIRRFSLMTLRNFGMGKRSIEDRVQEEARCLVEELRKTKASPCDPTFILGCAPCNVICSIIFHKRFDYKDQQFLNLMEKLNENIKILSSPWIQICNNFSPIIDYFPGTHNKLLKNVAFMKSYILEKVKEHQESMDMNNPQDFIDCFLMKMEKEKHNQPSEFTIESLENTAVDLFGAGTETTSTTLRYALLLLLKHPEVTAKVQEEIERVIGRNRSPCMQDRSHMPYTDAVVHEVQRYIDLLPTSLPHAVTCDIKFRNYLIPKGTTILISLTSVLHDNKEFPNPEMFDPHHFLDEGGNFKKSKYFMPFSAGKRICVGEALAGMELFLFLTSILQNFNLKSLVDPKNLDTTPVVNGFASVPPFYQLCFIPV
CYP3A4, sequence (P08684 whole entry): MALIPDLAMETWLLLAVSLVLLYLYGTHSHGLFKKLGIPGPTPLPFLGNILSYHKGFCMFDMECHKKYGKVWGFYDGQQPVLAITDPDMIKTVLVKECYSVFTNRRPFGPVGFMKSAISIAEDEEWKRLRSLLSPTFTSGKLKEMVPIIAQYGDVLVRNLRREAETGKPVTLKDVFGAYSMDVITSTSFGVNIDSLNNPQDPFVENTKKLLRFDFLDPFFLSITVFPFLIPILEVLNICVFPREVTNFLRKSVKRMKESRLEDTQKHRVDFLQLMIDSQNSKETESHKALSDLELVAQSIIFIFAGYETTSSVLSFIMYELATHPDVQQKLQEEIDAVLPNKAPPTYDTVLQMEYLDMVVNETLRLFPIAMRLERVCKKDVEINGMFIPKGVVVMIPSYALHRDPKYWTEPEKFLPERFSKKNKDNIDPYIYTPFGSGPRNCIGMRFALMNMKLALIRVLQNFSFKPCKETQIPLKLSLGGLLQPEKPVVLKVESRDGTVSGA
Rho-associated protein kinase 2, sequence (O75116 whole entry): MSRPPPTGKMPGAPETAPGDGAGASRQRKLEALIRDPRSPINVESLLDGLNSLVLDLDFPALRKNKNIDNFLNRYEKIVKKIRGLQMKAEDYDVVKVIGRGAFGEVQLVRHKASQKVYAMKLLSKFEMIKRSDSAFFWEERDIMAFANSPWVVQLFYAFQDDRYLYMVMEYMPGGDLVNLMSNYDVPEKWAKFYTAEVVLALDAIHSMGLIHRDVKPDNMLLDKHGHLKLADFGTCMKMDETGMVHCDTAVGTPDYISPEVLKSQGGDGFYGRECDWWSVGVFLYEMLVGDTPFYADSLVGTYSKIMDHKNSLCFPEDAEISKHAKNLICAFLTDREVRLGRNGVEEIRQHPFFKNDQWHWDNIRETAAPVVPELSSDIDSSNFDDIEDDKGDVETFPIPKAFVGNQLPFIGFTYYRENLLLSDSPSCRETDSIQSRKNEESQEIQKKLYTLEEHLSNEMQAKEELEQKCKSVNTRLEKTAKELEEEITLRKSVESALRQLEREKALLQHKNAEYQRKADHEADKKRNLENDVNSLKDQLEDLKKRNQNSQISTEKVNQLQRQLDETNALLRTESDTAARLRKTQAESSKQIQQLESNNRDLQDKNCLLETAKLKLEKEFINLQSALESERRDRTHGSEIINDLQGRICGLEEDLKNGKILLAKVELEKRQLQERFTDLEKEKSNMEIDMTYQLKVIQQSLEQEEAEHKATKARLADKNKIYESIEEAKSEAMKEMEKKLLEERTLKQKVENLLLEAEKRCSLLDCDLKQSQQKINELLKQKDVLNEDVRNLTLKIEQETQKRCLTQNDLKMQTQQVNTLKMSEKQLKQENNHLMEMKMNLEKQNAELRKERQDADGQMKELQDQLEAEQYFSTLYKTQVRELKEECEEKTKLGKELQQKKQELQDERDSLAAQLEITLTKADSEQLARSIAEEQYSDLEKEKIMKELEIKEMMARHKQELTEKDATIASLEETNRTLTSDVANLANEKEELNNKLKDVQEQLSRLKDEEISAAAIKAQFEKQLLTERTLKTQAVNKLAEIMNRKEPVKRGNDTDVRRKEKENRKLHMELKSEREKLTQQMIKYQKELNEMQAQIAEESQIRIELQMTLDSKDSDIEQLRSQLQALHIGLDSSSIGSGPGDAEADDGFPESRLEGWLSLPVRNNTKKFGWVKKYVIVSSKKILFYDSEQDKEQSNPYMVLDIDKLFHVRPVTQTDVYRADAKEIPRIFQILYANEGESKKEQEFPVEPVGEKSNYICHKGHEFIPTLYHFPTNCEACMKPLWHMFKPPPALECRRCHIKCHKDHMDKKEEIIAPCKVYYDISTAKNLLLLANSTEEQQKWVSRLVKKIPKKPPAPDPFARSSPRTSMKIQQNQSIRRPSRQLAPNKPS
Mitogen-activated protein kinase 10, sequence (P53779 whole entry): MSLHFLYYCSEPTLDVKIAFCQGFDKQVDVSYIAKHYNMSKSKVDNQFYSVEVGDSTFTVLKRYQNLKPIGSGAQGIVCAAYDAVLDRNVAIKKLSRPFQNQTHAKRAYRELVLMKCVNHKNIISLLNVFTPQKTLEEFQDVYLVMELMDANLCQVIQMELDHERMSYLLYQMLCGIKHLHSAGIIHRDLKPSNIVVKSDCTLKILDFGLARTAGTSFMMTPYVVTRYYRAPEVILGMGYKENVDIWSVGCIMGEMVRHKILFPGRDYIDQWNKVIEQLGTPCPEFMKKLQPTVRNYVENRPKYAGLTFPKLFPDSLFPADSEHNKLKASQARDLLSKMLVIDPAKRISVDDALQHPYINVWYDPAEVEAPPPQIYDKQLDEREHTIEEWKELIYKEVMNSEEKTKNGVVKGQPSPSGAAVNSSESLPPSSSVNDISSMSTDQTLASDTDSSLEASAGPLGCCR
CYP2D6, sequence (P10635 whole entry): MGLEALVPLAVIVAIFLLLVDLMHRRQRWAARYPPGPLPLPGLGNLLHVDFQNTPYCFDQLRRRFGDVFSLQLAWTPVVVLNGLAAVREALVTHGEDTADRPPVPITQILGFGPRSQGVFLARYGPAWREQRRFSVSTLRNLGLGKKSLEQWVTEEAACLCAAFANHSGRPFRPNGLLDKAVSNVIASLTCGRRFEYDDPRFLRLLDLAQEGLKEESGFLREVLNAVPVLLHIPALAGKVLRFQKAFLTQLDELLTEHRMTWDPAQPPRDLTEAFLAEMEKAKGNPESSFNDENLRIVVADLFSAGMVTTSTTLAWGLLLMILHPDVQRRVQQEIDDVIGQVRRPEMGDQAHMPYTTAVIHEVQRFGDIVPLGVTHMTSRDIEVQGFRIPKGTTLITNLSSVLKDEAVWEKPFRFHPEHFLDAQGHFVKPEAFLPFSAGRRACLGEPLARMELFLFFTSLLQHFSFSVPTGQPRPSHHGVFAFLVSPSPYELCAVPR

| Structure (SMILES) | half-life [3] [min] | IC50 [6] [nM] | IC50 [14] [nM] | IC50 [17] [nM] | other results |
| --- | --- | --- | --- | --- | --- |
| COc1cccc(CN(CCN2CCCCC2)C(=O)Nc2ccc(-c3cn[nH]c3)cc2)c1 | 11 | 17 | 5 | 338 | IC50 [1]: > 20000 nM; clearance [2]: 86 mL/min/kg; Cmax [4]: 530 nM; IC50 [5]: > 20000 nM; solubility [7]: soluble; inhibition at 10 µM [8]: 61%; bioavailability [9]: 0%; Vd [10]: 4.3 L/kg; half-life [11]: 60 min; inhibition at 10 µM [12]: 56%; inhibition at 10 µM [13]: 87%; AUC [15]: 0.4 µM·h; inhibition at 10 µM [16]: 18%; IC50 [18]: 14 nM |
| COc1cccc(CN(CCN2CCOCC2)C(=O)Nc2ccc(-c3cn[nH]c3)cc2)c1 | 3 | 138 | 13 | 3820 | IC50 [1]: > 20000 nM; clearance [2]: 63 mL/min/kg; Cmax [4]: 1200 nM; IC50 [5]: > 20000 nM; solubility [7]: soluble; inhibition at 10 µM [8]: 51%; bioavailability [9]: 4%; Vd [10]: 3.5 L/kg; half-life [11]: 132 min; inhibition at 10 µM [12]: 68%; inhibition at 10 µM [13]: 82%; AUC [15]: 0.6 µM·h; inhibition at 10 µM [16]: -37%; IC50 [18]: 58 nM |
| COc1cccc(CN(CCCN2CCOCC2)C(=O)Nc2ccc(-c3cn[nH]c3)cc2)c1 | 4 | 84 | 4 | 724 | – |
| COc1ccc(CNC(=O)Nc2ccc(-c3cn[nH]c3)cc2)cc1OC | – | – | 425 | > 20000 | – |
| CCN(Cc1cccc(OC)c1)C(=O)Nc1ccc(-c2cn[nH]c2)cc1 | 25 | 44 | 1 | 4670 | – |
| COc1cccc(CNC(=O)N(CCN2CCCC2)c2ccc(-c3cn[nH]c3)cc2)c1 | – | – | > 20000 | > 20000 | – |
| COc1cccc(OC)c1CNC(=O)Nc1ccc(-c2cn[nH]c2)cc1 | – | – | 924 | 13500 | – |
| COc1ccc(OC)c(CNC(=O)Nc2ccc(-c3cn[nH]c3)cc2)c1 | – | – | 570 | > 20000 | – |
| COc1cccc(CNC(=O)N(C)c2ccc(-c3cn[nH]c3)cc2)c1 | – | – | 87 | > 20000 | – |
| COc1cccc(CNC(=O)N(CCCN(C)C)c2ccc(-c3cn[nH]c3)cc2)c1 | – | – | 3320 | 12000 | – |
| COc1cccc(CNC(=O)N(CCO)c2ccc(-c3cn[nH]c3)cc2)c1 | – | – | 611 | > 20000 | – |
| COc1cccc(CN(C(=O)Nc2ccc(-c3cn[nH]c3)cc2)C2CC2)c1 | 25 | 4 | 1 | 1700 | – |
| COc1cccc(CN(CCN2CCCC2)C(=O)Nc2ccc(-c3cn[nH]c3)cc2)c1 | 25 | 6 | 3 | 541 | IC50 [1]: > 20000 nM; clearance [2]: 71 mL/min/kg; Cmax [4]: 480 nM; IC50 [5]: > 20000 nM; solubility [7]: soluble; inhibition at 10 µM [8]: 34%; bioavailability [9]: 0%; Vd [10]: 4.4 L/kg; half-life [11]: 60 min; inhibition at 10 µM [12]: 24%; inhibition at 10 µM [13]: 88%; AUC [15]: 0.6 µM·h; inhibition at 10 µM [16]: 0%; IC50 [18]: 13 nM |
| COc1cccc(CN(CCCN2CCCCC2)C(=O)Nc2ccc(-c3cn[nH]c3)cc2)c1 | 14 | 75 | 4 | 822 | – |
| COc1cccc(CN(CCN(C)C)C(=O)Nc2ccc(-c3cn[nH]c3)cc2OCCN(C)C)c1 | – | – | 170 | – | – |
| COc1cccc(CN(CCCN2CCCC2)C(=O)Nc2ccc(-c3cn[nH]c3)cc2)c1 | 59 | 18 | 5 | 228 | – |
| COc1cccc(CN(CCN)C(=O)Nc2ccc(-c3cn[nH]c3)cc2)c1 | > 120 | 8 | < 1 | 72 | – |
| COc1cccc(CN(C(=O)Nc2ccc(-c3cn[nH]c3)cc2)C(C)C)c1 | 11 | 67 | 3 | 18400 | – |
| COc1cccc(CNC(=O)N(CCN(C)C)c2ccc(-c3cn[nH]c3)cc2)c1 | – | – | 2980 | 4200 | – |
| COc1cc(CNC(=O)Nc2ccc(-c3cn[nH]c3)cc2)cc(OC)c1 | – | – | 281 | > 20000 | – |
| COCCN(Cc1cccc(OC)c1)C(=O)Nc1ccc(-c2cn[nH]c2)cc1 | 21 | 180 | 17 | 10500 | – |
| O=C(Nc1ccc(-c2cn[nH]c2)cc1F)N(CCO)Cc1ccccc1 | > 120 | 33 | 14 | 1020 | – |
| COc1cccc(CN(CCO)C(=O)Nc2ccc(-c3cn[nH]c3)cc2OCCO)c1 | – | 220 | < 1 | 615 | – |
| COc1ccc(CNC(=O)Nc2ccc(-c3cn[nH]c3)cc2)c(OC)c1 | – | – | 331 | 11200 | – |
| O=C(NCC1CCCCC1)Nc1ccc(-c2cn[nH]c2)cc1 | – | – | 751 | > 20000 | – |
| COc1cccc(CN(CCN(C)C)C(=O)Nc2ccc(-c3cn[nH]c3)cn2)c1 | 17 | 28 | 2 | 470 | solubility [7]: soluble; inhibition at 10 µM [8]: 8%; inhibition at 10 µM [12]: 5%; inhibition at 10 µM [13]: 51%; inhibition at 10 µM [16]: -21%; IC50 [18]: 10 nM |

Continued, in another order:

| half-life [3] [min] | IC50 [6] [nM] | IC50 [14] [nM] | IC50 [17] [nM] | Structure (SMILES) | other results |
| --- | --- | --- | --- | --- | --- |
| – | – | 357 | 518 | COc1ccc(CNC(=O)Nc2ccc(-c3cn[nH]c3)cc2)cc1F | – |
| 112 | 40 | 2 | 4870 | COc1cccc(C(CCO)NC(=O)Nc2ccc(-c3cn[nH]c3)cc2)c1 (stereo not drawn) | clearance [2]: 5.9 mL/min/kg; Cmax [4]: 12000 nM; solubility [7]: soluble; inhibition at 10 µM [8]: 37%; bioavailability [9]: 4%; Vd [10]: 0.25 L/kg; half-life [11]: 42 min; inhibition at 10 µM [12]: 67%; inhibition at 10 µM [13]: 37%; AUC [15]: 7.9 µM·h; inhibition at 10 µM [16]: 3%; IC50 [18]: 11 nM |
| – | > 2700 | 88 | 3100 | O=C(NCCc1ccccc1)Nc1ccc(-c2cn[nH]c2)cc1 | – |
| > 120 | 150 | 2 | 389 | O=C(Nc1ccc(-c2cn[nH]c2)cc1)NC(CO)c1ccccc1 (stereo not drawn) | – |
| – | – | 253 | > 20000 | COc1cccc(CNC(=O)Nc2ccc(-c3cn[nH]c3)cc2)c1OC | – |
| – | – | 304 | > 20000 | O=C(Nc1ccccc1)Nc1ccc(-c2cn[nH]c2)cc1 | – |
| > 60 | 40 | 2 | 238 | CN(C)CCC(NC(=O)Nc1ccc(-c2cn[nH]c2)cc1)c1ccccc1 (stereo not drawn) | clearance [2]: 91 mL/min/kg; Cmax [4]: 200 nM; solubility [7]: soluble; inhibition at 10 µM [8]: 10%; bioavailability [9]: 0%; Vd [10]: 20 L/kg; half-life [11]: 144 min; inhibition at 10 µM [12]: 16%; inhibition at 10 µM [13]: 59%; AUC [15]: 0.5 µM·h; inhibition at 10 µM [16]: -1%; IC50 [18]: 6 nM |
| – | – | 1020 | > 20000 | O=C(NCCCc1ccccc1)Nc1ccc(-c2cn[nH]c2)cc1 | – |
| – | > 2700 | 7 | > 20000 | O=C(Nc1ccc(-c2cn[nH]c2)cc1)OCc1ccccc1 | – |
| – | – | 280 | 8000 | O=C(Nc1ccc(-c2cn[nH]c2)cc1)N1CCc2ccccc2C1 | – |
| – | 2640 | 55 | > 20000 | O=C(Nc1ccc(-c2cn[nH]c2)cc1)OCCc1ccccc1 | – |
| > 120 | 48 | 1 | 438 | O=C(Nc1ccc(-c2cn[nH]c2)cc1)NC(CCO)c1ccccc1 (stereo not drawn) | – |
| – | 91 | 24 | 266 | O=C(CCc1ccccc1)Nc1ccc(-c2cn[nH]c2)cc1 | – |
